# Laboratory results as given in ChEMBL document CHEMBL1772948, “Chemistry and biology of macrolide antiparasitic agents” (J Med Chem, 2011).
# Activity calls are given as the source filed them. The rule behind the calls is not given here.
# Key:
# Bacillus subtilis = experiment: Antibacterial activity against Bacillus subtilis; type: functional
# HFF = experiment: Cytotoxicity against HFF after 48 hrs by MTS assay; type: cell-based; settings: human
# In short: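 Low-passage HFF seeded in 96-well plates and incubated 24h at 37 °C, then exposed to varying macrolide concentrations for 2 days; medium replaced with fresh medium plus MTS, 4h at 37 °C, absorbance 490 nm; CC50 = dose reducing viability by 50%.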
# Toxoplasma gondii [1] = experiment: Antiparasitic activity against yellow fluorescent protein expressing Toxoplasma gondii 2F-1 infected in HFF treated immediately after infection measured after 48 hrs; type: functional, organism-based; settings: 2F-1, 48 h
# Toxoplasma gondii [2] = experiment: Antiparasitic activity against yellow fluorescent protein expressing Toxoplasma gondii 2F-1 treated immediately after infection for 48 hrs followed by reinoculated into fresh HFF monolayers measured after 48 hrs; type: functional, organism-based; settings: 2F-1, 48 h
# In short: (§1)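 Two-cycle protocol in HFF at 37 °C, 5% CO2, DMEM with 10% FBS. "0h": compound added with parasites, 48 h. "6h": parasites pre-incubated 6 h, uninvaded parasites removed, fresh medium with compound added, 42 h. Released tachyzoites were then harvested, purified and inoculated into fresh HFF without compound for the 2nd cycle. At least triplicate.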
# Toxoplasma gondii [3] = experiment: Antiparasitic activity against yellow fluorescent protein expressing Toxoplasma gondii 2F-1 infected in HFF treated 6 hrs after infection measured after 48 hrs; type: functional, organism-based
# Toxoplasma gondii [4] = experiment: Antiparasitic activity against yellow fluorescent protein expressing Toxoplasma gondii 2F-1 treated 6 hrs after infection for 42 hrs followed by reinoculated into fresh HFF monolayers measured after 48 hrs; type: functional, organism-based; in short: as §1
# Toxoplasma gondii [5] = experiment: Antiparasitic activity against green fluorescent protein expressing […] deficient Toxoplasma gondii RH infected in HFF assessed as decrease in density of parasitophorous vacuoles at 10 uM treated immediately after infection measured after 24 hrs by microscopic analysis; type: functional, organism-based
# In short: (§2)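 GFP T. gondii RHΔhxgprt in HFF, compound (10 μM) added either with the inoculum ("0h") or after 6 h pre-infection and washing ("6h"); vacuoles per microscope field scored at 24 h, at least 20 random fields from each of three experiments.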
# Toxoplasma gondii [6] = experiment: (§3) Antiparasitic activity against green fluorescent protein expressing […] deficient Toxoplasma gondii RH infected in HFF assessed as reduction of ycf24/UPRT genes copy number ratio at 5 uM treated for 48 hrs after 6 hrs infection followed by reinoculated into fresh HFF monolayers measured after 48 hrs by RT-PCR analysis; type: functional, organism-based
# In short: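 HFF monolayers infected with RHΔhxgprt (or Clin^R-4) in 6-well plates; after 6 h medium changed and compound present 42 h; at 48 h parasites reinoculated into fresh HFF for 48 h without compound; parasites pelleted at 2,000 rpm 10 min; qPCR (94 °C 20 s, then 40 cycles 94 °C 3 s/60 °C 30 s) plastid ycf24 vs nuclear UPRT copy ratio.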
# Toxoplasma gondii [7] = experiment: Antiparasitic activity against clindamycin-resistant Toxoplasma gondii 4 infected in HFF assessed as reduction of ycf24/UPRT genes copy number ratio at 5 uM treated for 48 hrs after 6 hrs infection followed by reinoculated into fresh HFF monolayers measured after 48 hrs by RT-PCR analysis; type: functional, organism-based
# Toxoplasma gondii [8] = experiment: (§4) Antiparasitic activity against green fluorescent protein expressing […] deficient Toxoplasma gondii RH infected in HFF assessed as reduction of ycf24/UPRT genes copy number ratio at 5 uM treated for 48 hrs immediately after infection followed by reinoculated into fresh HFF monolayers measured after 48 hrs by RT-PCR analysis; type: functional, organism-based
# In short: (§5)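 Tachyzoites were seeded on confluent HFF in 6-well plates at 2×10^5 per well, in DMEM with 10% FBS and 1% PS at 37 °C, 5% CO2. Compound was added together with the parasite inoculum, and cultures ran 48 h. Harvested tachyzoites were reinoculated into fresh HFF without drug for a second cycle. Parasites were pelleted by centrifugation and the plastid ycf24 to nuclear UPRT copy ratio was read by qPCR (40 cycles, 94 °C 3 s / 60 °C 30 s). At least triplicate.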
# Toxoplasma gondii [9] = experiment: Antiparasitic activity against clindamycin-resistant Toxoplasma gondii 4 infected in HFF assessed as reduction of ycf24/UPRT genes copy number ratio at 5 uM treated for 48 hrs immediately after infection followed by reinoculated into fresh HFF monolayers measured after 48 hrs by RT-PCR analysis; type: functional, organism-based; in short: as §5
# Toxoplasma gondii [10] = experiment: Antiparasitic activity against Toxoplasma gondii 2F-1 expressing yellow fluorescent protein infected in HFF after 4 days; type: functional, organism-based; settings: 2F-1, 96 h
# Toxoplasma gondii [11] = experiment: Antiparasitic activity against green fluorescent protein expressing hwgprt deficient Toxoplasma gondii RH infected in HFF at 5 to 50 uM treated immediately after infection measured after 48 hrs; type: functional, organism-based
# In short: (§6)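 GFP-expressing RHΔhxgprt tachyzoites were grown on HFF on glass coverslips in 12-well plates (2×10^4/well). Compound was added either with the parasites ("0h", 48 h) or after a 6 h pre-infection and medium change ("6h", 42 h). Parasites per vacuole were counted by fluorescence microscopy in at least 50 random vacuoles per well. Three independent experiments.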
# Toxoplasma gondii [12] = experiment: Antiparasitic activity against green fluorescent protein expressing hwgprt deficient Toxoplasma gondii RH infected in HFF at 5 to 50 uM treated immediately after infection measured after 48 hrs followed by reinoculated into fresh HFF monolayers measured after 48 hrs; type: functional, organism-based
# Toxoplasma gondii [13] = experiment: Antiparasitic activity against green fluorescent protein expressing […] deficient Toxoplasma gondii RH infected in HFF at 5 to 50 uM treated 6 hrs after infection measured after 48 hrs; type: functional, organism-based; in short: as §6
# Toxoplasma gondii [14] = experiment: Antiparasitic activity against green fluorescent protein expressing […] deficient Toxoplasma gondii RH infected in HFF at 5 to 50 uM treated 6 hrs after infection measured after 48 hrs followed by reinoculated into fresh HFF monolayers measured after 48 hrs; type: functional, organism-based; in short: as §6
# Toxoplasma gondii [15] = experiment: Antiparasitic activity against green fluorescent protein expressing hwgprt deficient Toxoplasma gondii RH infected in HFF assessed as reduction of ycf24/UPRT genes copy number ratio at 10 uM […] followed by reinoculated into fresh HFF monolayers measured after 48 hrs by RT-PCR analysis; type: functional
# Toxoplasma gondii [16] = experiment: Antiparasitic activity against clindamycin-resistant Toxoplasma gondii 4 infected in HFF assessed as reduction of ycf24/UPRT genes copy number ratio at 10 uM treated for 48 hrs after 6 hrs infection followed by reinoculated into fresh HFF monolayers measured after 48 hrs by RT-PCR analysis; type: functional
# In short: (§7)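 Tachyzoites were seeded on confluent HFF monolayers in 6-well plates at 2×10^5 per well, in DMEM with 10% FBS and 1% PS at 37 °C, 5% CO2. After 6 h pre-infection, the medium was replaced with medium containing compound for 42 h. Released parasites were reinoculated into fresh HFF without drug for 48 h, collected by centrifugation, and measured by qPCR as the ratio of plastid ycf24 to nuclear UPRT copies. At least triplicate.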
# Toxoplasma gondii [17] = experiment: as §3, with “1” for “5”; type: functional
# Toxoplasma gondii [18] = experiment: Antiparasitic activity against clindamycin-resistant Toxoplasma gondii 4 infected in HFF assessed as reduction of ycf24/UPRT genes copy number ratio at 1 uM treated for 48 hrs after 6 hrs infection followed by reinoculated into fresh HFF monolayers measured after 48 hrs by RT-PCR analysis; type: functional
# Toxoplasma gondii [19] = experiment: as §3, with “0.1” for “5”; type: functional; in short: as §7
# Toxoplasma gondii [20] = experiment: Antiparasitic activity against clindamycin-resistant Toxoplasma gondii 4 infected in HFF assessed as reduction of ycf24/UPRT genes copy number ratio at 0.1 uM treated for 48 hrs after 6 hrs infection followed by reinoculated into fresh HFF monolayers measured after 48 hrs by RT-PCR analysis; type: functional; in short: as §7
# Toxoplasma gondii [21] = experiment: Antiparasitic activity against green fluorescent protein expressing […] deficient Toxoplasma gondii RH infected in HFF assessed as parasite doubling time at 5 to 50 uM treated immediately after infection measured after 48 hrs; type: functional
# In short: (§8)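 HFF were grown on glass coverslips in 12-well plates and infected with 2×10^4 GFP tachyzoites per well. Compound was added with the inoculum; the first cycle ran 48 h, and the second cycle ran in fresh HFF without drug. Parasites per vacuole were counted by fluorescence microscopy, at least 50 random vacuoles per well, to derive doubling time. Three independent experiments.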
# Toxoplasma gondii [22] = experiment: Antiparasitic activity against green fluorescent protein expressing […] deficient Toxoplasma gondii RH assessed as parasite doubling time at 5 to 50 uM treated immediately after infection for 48 hrs followed by reinoculated into fresh HFF monolayers measured after 48 hrs; type: functional; in short: as §8
# Toxoplasma gondii [23] = experiment: Antiparasitic activity against green fluorescent protein expressing […] deficient Toxoplasma gondii RH infected in HFF assessed as decrease in density of parasitophorous vacuoles at 10 uM treated 6 hrs after infection measured after 24 hrs by microscopic analysis; type: functional, organism-based; in short: as §2
# Toxoplasma gondii [24] = experiment: Antiparasitic activity against clindamycin-resistant Toxoplasma gondii 4 infected in HFF assessed as reduction of ycf24/UPRT genes copy number ratio at 10 uM treated for 48 hrs immediately after infection followed by reinoculated into fresh HFF monolayers measured after 48 hrs by RT-PCR analysis; type: functional; in short: as §5
# Toxoplasma gondii [25] = experiment: as §4, with “1” for “5”; type: functional
# In short: as §5, with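 “CO2.” for “CO2. Compound was added together with the parasite inoculum, and cultures ran 48 h.”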
# Toxoplasma gondii [26] = experiment: Antiparasitic activity against clindamycin-resistant Toxoplasma gondii 4 infected in HFF assessed as reduction of ycf24/UPRT genes copy number ratio at 1 uM treated for 48 hrs immediately after infection followed by reinoculated into fresh HFF monolayers measured after 48 hrs by RT-PCR analysis; type: functional
# In short: as §5, with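 “CO2.” for “CO2. Compound was added together with the parasite inoculum, and cultures ran 48 h.”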
# Toxoplasma gondii [27] = experiment: as §4, with “0.1” for “5”; type: functional; in short: as §5
# Toxoplasma gondii [28] = experiment: Antiparasitic activity against clindamycin-resistant Toxoplasma gondii 4 infected in HFF assessed as reduction of ycf24/UPRT genes copy number ratio at 0.1 uM treated for 48 hrs immediately after infection followed by reinoculated into fresh HFF monolayers measured after 48 hrs by RT-PCR analysis; type: functional; in short: as §5
# Toxoplasma gondii [29] = experiment: Antiparasitic activity against green fluorescent protein expressing hwgprt deficient Toxoplasma gondii RH infected in HFF assessed as reduction of ycf24/UPRT genes copy number ratio at 10 uM treated for 42 hrs starting 6 hrs after infection followed by reinoculated into fresh HFF monolayers measured after 48 hrs by RT-PCR analysis
compound,measurement,setting,value
CC[C@H]1OC(=O)[C@H](C)[C@@H](O[C@H]2C[C@@](C)(OC)[C@@H](O)[C@H](C)O2)[C@H](C)[C@@H](O[C@@H]2O[C@H](C)C[C@H](N(C)C)[C@H]2O)[C@](C)(O)C[C@@H](C)CN(CC2CCCCC2)[C@H](C)[C@@H](O)[C@]1(C)O,MIC,Bacillus subtilis,0.3 µM
same,CC50,HFF,36 µM
same,IC50,Toxoplasma gondii [1],7 µM
same,IC50,Toxoplasma gondii [2],600 nM
same,IC50,Toxoplasma gondii [3],12 µM
same,IC50,Toxoplasma gondii [4],600 nM
same,Activity,Toxoplasma gondii [5],Active
CC[C@H]1OC(=O)[C@H](C)[C@@H](O[C@H]2C[C@@](C)(OC)[C@@H](O)[C@H](C)O2)[C@H](C)[C@@H](O[C@@H]2O[C@H](C)C[C@H](N(C)C)[C@H]2O)[C@](C)(O)C[C@@H](C)CN(CCCc2ccccc2)[C@H](C)[C@@H](O)[C@]1(C)O,MIC,Bacillus subtilis,0.6 µM
same,CC50,HFF,33 µM
same,IC50,Toxoplasma gondii [1],4 µM
same,IC50,Toxoplasma gondii [2],600 nM
same,IC50,Toxoplasma gondii [3],8 µM
same,IC50,Toxoplasma gondii [4],600 nM
same,Activity,Toxoplasma gondii [5],Active
SPIRAMYCIN,Ratio,Toxoplasma gondii [6],5
same,Ratio,Toxoplasma gondii [7],3
same,Ratio,Toxoplasma gondii [8],8
same,Ratio,Toxoplasma gondii [9],8
CC[C@H]1OC(=O)[C@H](C)[C@@H](O[C@H]2C[C@@](C)(OC)[C@@H](O)[C@H](C)O2)[C@H](C)[C@@H](O[C@@H]2O[C@H](C)C[C@H](N(C)C)[C@H]2O)[C@](C)(O)C[C@@H](C)CN(C)[C@H](C)[C@@H](O)[C@]1(C)O [AZITHROMYCIN],IC50,Toxoplasma gondii [10],20 µM
same,MIC,Bacillus subtilis,0.15 µM
same,CC50,HFF,174 µM
same,IC50,Toxoplasma gondii [1],29 µM
same,IC50,Toxoplasma gondii [2],600 nM
same,IC50,Toxoplasma gondii [3],44 µM
same,IC50,Toxoplasma gondii [4],600 nM
same,Activity,Toxoplasma gondii [11],Active
same,Activity,Toxoplasma gondii [12],Active
same,Activity,Toxoplasma gondii [13],Active
same,Activity,Toxoplasma gondii [14],Active
same,Ratio,Toxoplasma gondii [15],3
same,Ratio,Toxoplasma gondii [16],4
same,Ratio,Toxoplasma gondii [17],3
same,Ratio,Toxoplasma gondii [18],3
same,Ratio,Toxoplasma gondii [19],15
same,Ratio,Toxoplasma gondii [20],13
same,Time,Toxoplasma gondii [21],9.5 h
same,Time,Toxoplasma gondii [22],>16 h
same,Activity,Toxoplasma gondii [5],inactive
same,Activity,Toxoplasma gondii [23],inactive
same,Ratio,Toxoplasma gondii [24],10
same,Ratio,Toxoplasma gondii [25],7
same,Ratio,Toxoplasma gondii [26],8
same,Ratio,Toxoplasma gondii [27],7
same,Ratio,Toxoplasma gondii [28],18
same,Ratio,Toxoplasma gondii [29],10
